Screens (PubChem BioAssay)
NR1D1 modulator – Rev-erb alpha (human) modulation; P20393; Rev-erbα–FITC-DNA binding, fluorescence polarization, 90 min; activity, % at 10 µM; 0.79% of 370,000 active; AID 1259318;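 active = activity above about 14%, limit read from the data; passing the limit was not always enough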;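 note: 0% = DMSO wells with 35 nM protein and 100% = DMSO wells with 750 nM protein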
NR2E3 ag-1 – NR2E3 (human) agonism; Q9Y5X4; GST-NR2E3/biotin-RetCOR TR-FRET, 1536-well; inhibition of corepressor binding, % at 4.78 µM; 0.12% of 320,000 active; AID 2300;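 active = percent inhibition above the cutoff of mean plus 3 SD of all tested compounds, set per screening campaign, cut at about 20% in these data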;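 note: 0% = DMSO wells and 100% = biotin wells as full block of FRET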
Target sequence (Q9Y5X4 whole entry, looked up): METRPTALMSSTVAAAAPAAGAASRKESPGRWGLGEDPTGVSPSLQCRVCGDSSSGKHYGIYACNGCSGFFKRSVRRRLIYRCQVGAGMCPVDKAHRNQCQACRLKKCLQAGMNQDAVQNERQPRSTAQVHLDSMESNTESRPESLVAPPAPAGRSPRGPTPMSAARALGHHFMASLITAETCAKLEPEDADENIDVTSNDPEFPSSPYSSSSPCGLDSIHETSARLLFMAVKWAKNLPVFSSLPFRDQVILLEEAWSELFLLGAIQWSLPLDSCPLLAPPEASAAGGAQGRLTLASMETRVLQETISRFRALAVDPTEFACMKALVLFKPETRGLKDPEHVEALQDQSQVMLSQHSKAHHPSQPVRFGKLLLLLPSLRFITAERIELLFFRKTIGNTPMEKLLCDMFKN
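Assay system: NR2E3–RetCOR corepressor complex. Quantity: 1.35 nM GST-NR2E3. Buffer or medium: pH 7.5 Tris-based buffer. Reagent: biotinylated RetCOR corepressor at 7 nM final. Schedule: 5 h at 4 °C. Detection: TR-FRET, emission read at 617 and 671 nm. Replicates: one well per compound, singlicate testing.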
NR2E3 ag-2 – human photoreceptor-specific nuclear receptor agonism. AID 602229. Q9Y5X4. inhibition of corepressor binding, % at 3.98 µM. CHO-S Gal4-NCOR/VP16-NR2E3 two-hybrid, luciferase. 0.35% of 360,000 active;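 active = inhibition above the mean of all tested compounds plus 3 SD, cut at about 70% in these data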;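 note: 0% = DMSO with NR2E3 transfected cells and 100% = cells lacking NR2E3 construct; higher means lower luciferase signal from less NR2E3 corepressor binding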
PG9 Ab binder – PG9 antibody binding by small molecule. TR-FRET gp120-PG9 antibody binding. inhibition, % at 6.7 µM. 0.43% of 360,000 active; in the data active = inhibition above about 8.5%
NR2E3 ag conf – NR2E3 agonism confirmed in two-hybrid assay | inhibition, % at 3.98 µM | 51% of 2,300 active | CHO-S mammalian two-hybrid NR2E3-NCOR, luciferase luminescence | shares compounds with NR2E3 ag-2;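 active = average inhibition above a cutoff equal to the mean inhibition of all tested compounds plus one SD, cut at about 70% in these data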;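 note: 0% = DMSO in NR2E3 cells and 100% = DMSO in cells lacking NR2E3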
GAL4-VP16 luc – reduces GAL4-VP16 reporter signal in NR2E3 counterscreen. shares compounds with NR2E3 ag-2. CHO-S GAL4-VP16 luciferase reporter, luminescence. inhibition, % at 3.98 µM. 29% of 2,300 active. AID 624379;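 active = mean inhibition above a cutoff equal to the average over all tested compounds plus one standard deviation, cut at about 70% in these data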;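 note: luciferase from a UAS reporter driven by GAL4-VP16 transactivation; 0% = DMSO with VP16-transfected cells and 100% = DMSO with cells lacking VP16; higher means less reporter light so more repression of VP16 activity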
* = called active by the depositor. A selection: hits, their analogues and other compounds. The true share with any hit is near 1.5%.

How did O=c1c([N+](=O)[O-])c(Cl)c2ccccc2n1Cc1ccccc1 do in these assays?
NR1D1 modulator: -0.9

Results for O=S(=O)(NCC1CCCO1)c1ccc(-c2ccc(S(=O)(=O)NCC3CCCO3)cc2)cc1 (stereo not given) ?
NR1D1 modulator: -1.2; NR2E3 ag-1: 3.2; NR2E3 ag-2: 66.8; PG9 Ab binder: 0.8; NR2E3 ag conf: 92.2*; GAL4-VP16 luc: 73.0*

How did COc1ccc(NS(=O)(=O)c2ccc(N3CCCC3)c(N)c2)cc1 do in these assays?
NR1D1 modulator: 1.5; NR2E3 ag-1: -1.4; NR2E3 ag-2: 88.9*; PG9 Ab binder: -2.8; NR2E3 ag conf: 76.8*; GAL4-VP16 luc: 71.7*

Results for CCN(CC)C(=O)CC[C@H]1CC[C@]2(CCCN(Cc3nccs3)C2)O1 ?
NR1D1 modulator: -4.3

What do the screens show for `CC1CC(C)C(=NNC(N)=O)C(C(O)CC2CCC(=O)NC2=O)C1` (stereo not given)?
NR1D1 modulator: -1.0; NR2E3 ag-2: 101.6*; PG9 Ab binder: 2.6; NR2E3 ag conf: 84.7*; GAL4-VP16 luc: 35.0

Results for Cn1c2c(c(=O)n(C)c1=O)C(C(F)(F)F)(C(F)(F)F)N=C(c1ccc(Cl)cc1)N2 ?
NR2E3 ag-1: 0.6; NR2E3 ag-2: 97.7*; NR2E3 ag conf: 98.7*; GAL4-VP16 luc: 90.5*

Results for CC(C)(C)C(=O)Nc1ccc(N=Nc2ccccc2)cc1 ?
NR1D1 modulator: 4.0; NR2E3 ag-1: 1.1; NR2E3 ag-2: 55.9; PG9 Ab binder: 0.1; NR2E3 ag conf: 25.8; GAL4-VP16 luc: -22.8

How did CC(C)C(=O)N1CCN(c2ccccc2NC(=S)NC(=O)c2ccco2)CC1 do in these assays?
NR1D1 modulator: -2.5; NR2E3 ag-1: -3.2; NR2E3 ag-2: -15.8; PG9 Ab binder: -0.4

How did COc1cccc(-c2nnc3sc(-c4ccc(Br)o4)nn23)c1 do in these assays?
NR1D1 modulator: -6.0

How did Cc1ccc([C@@H]2CC=C(C(=O)O)[C@H](c3ccc(Br)cc3)N2S(=O)(=O)c2ccc(C)cc2)cc1 do in these assays?
NR1D1 modulator: -1.8; NR2E3 ag-2: 63.6; PG9 Ab binder: -0.1; NR2E3 ag conf: 24.7; GAL4-VP16 luc: 3.9

Results for Cc1cccc(N2O[C@H]3C=C[C@@H]2C3)n1 ?
NR1D1 modulator: -3.7; PG9 Ab binder: 0.4

What do the screens show for `COC(=O)c1cc(S(=O)(=O)N2CCC(c3cc(OC)ccc3OC)C2)c[nH]1` (stereo not given)?
NR1D1 modulator: 2.7; NR2E3 ag-1: 1.7; NR2E3 ag-2: 80.6*; PG9 Ab binder: -0.5; NR2E3 ag conf: 69.4; GAL4-VP16 luc: 62.1

What do the screens show for `COc1ccc(-c2cc(-c3ccccc3)c(C#N)c(S(C)=O)n2)cc1` (stereo not given)?
NR1D1 modulator: 0.9; NR2E3 ag-1: 1.1; NR2E3 ag-2: 17.7; PG9 Ab binder: 0.3

What do the screens show for `CN1C(C(=O)NCCc2cccs2)CC2Cn3c(nc4cc5ccccc5cc43)C21` (stereo not given)?
NR1D1 modulator: -5.7; NR2E3 ag-1: 9.0; NR2E3 ag-2: 11.9; PG9 Ab binder: 0.3

Results for CCCc1ccc(Oc2cn[nH]c2-c2ccc(O)c(C)c2O)cc1 ?
NR1D1 modulator: 7.2; NR2E3 ag-1: 1.5; NR2E3 ag-2: 48.9; PG9 Ab binder: -0.2; NR2E3 ag conf: 61.2; GAL4-VP16 luc: 58.2

How did COc1ccc(CNC(=O)c2c(C)oc3c2C(=O)c2ccccc2C3=O)cc1 do in these assays?
NR1D1 modulator: 10.1; NR2E3 ag-1: -2.0; NR2E3 ag-2: 65.8; PG9 Ab binder: 1.2; NR2E3 ag conf: 98.5*; GAL4-VP16 luc: 50.4

How did Cc1ccc(S(=O)(=O)N2c3ccccc3C[C@H]2CC=C(c2ccccc2)c2ccccc2)cc1 do in these assays?
NR1D1 modulator: 8.6

How did CC(C)C(=O)Nc1ncc(Cc2ccccc2Cl)s1 do in these assays?
NR1D1 modulator: -2.2; NR2E3 ag-1: 2.3; NR2E3 ag-2: -51.6; PG9 Ab binder: -0.5

What do the screens show for `O=C(c1cc(S(=O)(=O)N2CCN(c3ccccc3)CC2)ccc1Cl)N1CCCC(C(F)(F)F)C1` (stereo not given)?
NR1D1 modulator: 4.6; NR2E3 ag-1: 1.9; NR2E3 ag-2: 81.5*; PG9 Ab binder: -1.3; NR2E3 ag conf: 92.3*; GAL4-VP16 luc: 76.3*

How did O=C(C1CCC1)N1CCc2cc(S(=O)(=O)N3CCCC3)ccc21 do in these assays?
NR1D1 modulator: 1.6

Results for COc1cnc(-c2ccccn2)nc1Oc1ccc(F)cc1F ?
NR1D1 modulator: 4.0; NR2E3 ag-1: 4.0; NR2E3 ag-2: 43.7; PG9 Ab binder: -2.0

How did Cc1cccc(NS(=O)(=O)c2ccc(C3CCCCC3)cc2)c1 do in these assays?
NR1D1 modulator: 2.4; NR2E3 ag-1: 2.8; NR2E3 ag-2: 70.2*; PG9 Ab binder: -0.4; NR2E3 ag conf: 93.5*; GAL4-VP16 luc: 79.1*

Results for CCOC(=O)CC[C@@H]1CC[C@]2(CCCN(C(=O)c3ccco3)C2)O1 ?
NR1D1 modulator: 1.0

Results for CSc1ccc(CN2C(=O)C(F)(F)Oc3c(C(C)=O)cccc32)cc1 ?
NR2E3 ag-2: 48.6; NR2E3 ag conf: 44.4; GAL4-VP16 luc: 53.3

How did O=C(NC1CCCCN(Cc2ccc(OC(F)(F)F)cc2)C1=O)c1cccc(F)c1 (stereo not given) do in these assays?
NR1D1 modulator: -2.4

Results for O=C(CSc1nnc(NC(=O)C2CC2)s1)NCc1ccccc1 ?
NR1D1 modulator: 1.5; NR2E3 ag-1: 1.8; NR2E3 ag-2: 68.1; PG9 Ab binder: -0.6; NR2E3 ag conf: -24.6; GAL4-VP16 luc: -8.6

How did O=C(NCc1ccc(F)c(F)c1)C1C2C=CC3(CN(Cc4ccccc4)C(=O)C13)O2 (stereo not given) do in these assays?
NR1D1 modulator: 1.1

How did COC1=CC(=O)c2c(ccc3ncnc(N)c23)C1=O do in these assays?
NR1D1 modulator: 0.6; NR2E3 ag-2: 101.8*; PG9 Ab binder: -9.9; NR2E3 ag conf: 100.6*; GAL4-VP16 luc: 100.6*

Results for COC(=O)[C@]12C=CCN1[C@H](c1ccccc1)c1c(c3ccccc3n1S(=O)(=O)c1ccc(C)cc1)C2 ?
NR1D1 modulator: 4.3

What do the screens show for `COc1ccccc1Cc1c(-c2ccc(OC)c(OC)c2)nc2c(C)cc(Br)cn12`?
NR1D1 modulator: 6.2; NR2E3 ag-2: -13.9; PG9 Ab binder: -1.8
